PMC5198968 (Cancer Science, 2016)
Values joined by “and” are separate entries in the source; they are usually repeats but may differ in a detail not shown here. Identical values can stand only once. “Also recorded” adds a separate entry of the source.

Test system: Japanese patients with advanced hepatocellular carcinoma
Experiment: Adverse events
Type: in vivo, human
Outline: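 Oral test compound given twice daily, continuously, in 28-day cycles until progression or unacceptable AEs. Group I had mild liver impairment (Child–Pugh 5–6) and group II moderate impairment (Child–Pugh 7 or raised AST/ALT). AEs were recorded over the observation period and graded by CTCAE v3.0. The treated set was every patient receiving at least one dose, and analyses were descriptive.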

[1] = Group I (mild liver impairment), 150 mg b.i.d., n = 4
[2] = Group I (mild liver impairment), 200 mg b.i.d., n = 12
[3] = Group I (mild liver impairment), all patients, n = 16
[4] = Group I (mild liver impairment), n = 16, all grades
[5] = Group I (mild liver impairment), n = 16, grade ≥3
[6] = Group II (moderate liver impairment), 100 mg b.i.d., n = 3
[7] = Group II (moderate liver impairment), 150 mg b.i.d., n = 4
[8] = Group II (moderate liver impairment), 200 mg b.i.d., n = 7
[9] = Group II (moderate liver impairment), all patients, n = 14
[10] = Group II (moderate liver impairment), n = 14, all grades
[11] = Group II (moderate liver impairment), n = 14, grade ≥3

COC(=O)c1ccc2c(c1)NC(=O)/C2=C(\Nc1ccc(N(C)C(=O)CN2CCN(C)CC2)cc1)c1ccccc1 [nintedanib]
AEs leading to nintedanib discontinuation [1]: 0 (0.0) n (%)
AEs leading to nintedanib dose reduction [1]: 0 (0.0) n (%)
Any AE [1]: 4 (100.0) n (%)
Investigator-defined drug-related AE [1]: 3 (75.0) n (%)
Other significant AEs (leading to dose reduction or permanent discontinuation of nintedanib) [1]: 0 (0.0) n (%)
Serious AEs [1]: 0 (0.0) n (%)
Serious AEs: Fatal [1]: 0 (0.0) n (%)
Serious AEs: Immediately life-threatening [1]: 0 (0.0) n (%)
Serious AEs: Prolonged hospitalization [1]: 0 (0.0) n (%)
Serious AEs: Required hospitalization [1]: 0 (0.0) n (%)
AEs leading to nintedanib discontinuation [2]: 0 (0.0) n (%)
AEs leading to nintedanib dose reduction [2]: 5 (41.7) n (%)
Any AE [2]: 12 (100.0) n (%)
Investigator-defined drug-related AE [2]: 11 (91.7) n (%)
Other significant AEs (leading to dose reduction or permanent discontinuation of nintedanib) [2]: 5 (41.7) n (%)
Serious AEs [2]: 4 (33.3) n (%)
Serious AEs: Fatal [2]: 0 (0.0) n (%)
Serious AEs: Immediately life-threatening [2]: 0 (0.0) n (%)
Serious AEs: Prolonged hospitalization [2]: 0 (0.0) n (%)
Serious AEs: Required hospitalization [2]: 4 (33.3) n (%)
AEs leading to nintedanib discontinuation [3]: 0 (0.0) n (%)
AEs leading to nintedanib dose reduction [3]: 5 (31.3) n (%)
Any AE [3]: 16 (100.0) n (%)
Investigator-defined drug-related AE [3]: 14 (87.5) n (%)
Other significant AEs (leading to dose reduction or permanent discontinuation of nintedanib) [3]: 5 (31.3) n (%)
Serious AEs [3]: 4 (25.0) n (%)
Serious AEs: Fatal [3]: 0 (0.0) n (%)
Serious AEs: Immediately life-threatening [3]: 0 (0.0) n (%)
Serious AEs: Prolonged hospitalization [3]: 0 (0.0) n (%)
Serious AEs: Required hospitalization [3]: 4 (25.0) n (%)
Abdominal pain [4]: 4 (25.0)
Any AE [4]: 16 (100)
Ascites [4]: 1 (6.3)
Decreased appetite [4]: 6 (37.5)
Decreased platelet count [4]: 2 (12.5)
Diarrhea [4]: 8 (50.0)
Fatigue [4]: 3 (18.8)
Hyperuricemia [4]: 1 (6.3)
Hypoalbuminemia [4]: 2 (12.5)
Increased ALT [4]: 1 (6.3)
Increased AST [4]: 4 (25.0)
Increased blood bilirubin [4]: 1 (6.3)
Malaise [4]: 4 (25.0)
Malignant neoplasm progression [4]: 1 (6.3)
Nausea [4]: 7 (43.8)
Neutropenia [4]: 2 (12.5)
Pyrexia [4]: 2 (12.5)
Vomiting [4]: 6 (37.5)
Abdominal pain [5]: 0 (0.0)
Any AE [5]: 7 (43.8)
Ascites [5]: 0 (0.0)
Decreased appetite [5]: 0 (0.0)
Decreased platelet count [5]: 2 (12.5)
Diarrhea [5]: 1 (6.3)
Fatigue [5]: 1 (6.3)
Hyperuricemia [5]: 0 (0.0)
Hypoalbuminemia [5]: 0 (0.0)
Increased ALT [5]: 0 (0.0)
Increased AST [5]: 0 (0.0)
Increased blood bilirubin [5]: 0 (0.0)
Malaise [5]: 0 (0.0)
Malignant neoplasm progression [5]: 0 (0.0)
Nausea [5]: 0 (0.0)
Neutropenia [5]: 0 (0.0)
Pyrexia [5]: 0 (0.0)
Vomiting [5]: 0 (0.0)
AEs leading to nintedanib discontinuation [6]: 0 (0.0) n (%)
AEs leading to nintedanib dose reduction [6]: 1 (33.3) n (%)
Any AE [6]: 3 (100.0) n (%)
Investigator-defined drug-related AE [6]: 3 (100.0) n (%)
Other significant AEs (leading to dose reduction or permanent discontinuation of nintedanib) [6]: 1 (33.3) n (%)
Serious AEs [6]: 1 (33.3) n (%)
Serious AEs: Fatal [6]: 0 (0.0) n (%)
Serious AEs: Immediately life-threatening [6]: 0 (0.0) n (%)
Serious AEs: Prolonged hospitalization [6]: 0 (0.0) n (%)
Serious AEs: Required hospitalization [6]: 1 (33.3) n (%)
AEs leading to nintedanib discontinuation [7]: 0 (0.0) n (%)
AEs leading to nintedanib dose reduction [7]: 1 (25.0) n (%)
Any AE [7]: 4 (100.0) n (%)
Investigator-defined drug-related AE [7]: 4 (100.0) n (%)
Other significant AEs (leading to dose reduction or permanent discontinuation of nintedanib) [7]: 1 (25.0) n (%)
Serious AEs [7]: 2 (50.0) n (%)
Serious AEs: Fatal [7]: 1 (25.0) n (%)
Serious AEs: Immediately life-threatening [7]: 0 (0.0) n (%)
Serious AEs: Prolonged hospitalization [7]: 0 (0.0) n (%)
Serious AEs: Required hospitalization [7]: 2 (50.0) n (%)
AEs leading to nintedanib discontinuation [8]: 0 (0.0) n (%)
AEs leading to nintedanib dose reduction [8]: 1 (14.3) n (%)
Any AE [8]: 7 (100.0) n (%)
Investigator-defined drug-related AE [8]: 5 (71.4) n (%)
Other significant AEs (leading to dose reduction or permanent discontinuation of nintedanib) [8]: 1 (14.3) n (%)
Serious AEs [8]: 3 (42.9) n (%)
Serious AEs: Fatal [8]: 1 (14.3) n (%)
Serious AEs: Immediately life-threatening [8]: 1 (14.3) n (%)
Serious AEs: Prolonged hospitalization [8]: 1 (14.3) n (%)
Serious AEs: Required hospitalization [8]: 3 (42.9) n (%)
AEs leading to nintedanib discontinuation [9]: 0 (0.0) n (%)
AEs leading to nintedanib dose reduction [9]: 3 (21.4) n (%)
Any AE [9]: 14 (100.0) n (%)
Investigator-defined drug-related AE [9]: 12 (85.7) n (%)
Other significant AEs (leading to dose reduction or permanent discontinuation of nintedanib) [9]: 3 (21.4) n (%)
Serious AEs [9]: 6 (42.9) n (%)
Serious AEs: Fatal [9]: 2 (14.3) n (%)
Serious AEs: Immediately life-threatening [9]: 1 (7.1) n (%)
Serious AEs: Prolonged hospitalization [9]: 1 (7.1) n (%)
Serious AEs: Required hospitalization [9]: 6 (42.9) n (%)
Abdominal pain (upper abdominal pain for group II) [10]: 2 (14.3)
Any AE [10]: 14 (100)
Ascites [10]: 7 (50.0)
Decreased appetite [10]: 7 (50.0)
Decreased platelet count [10]: 1 (7.1)
Diarrhea [10]: 6 (42.9)
Fatigue [10]: 5 (35.7)
Hyperuricemia [10]: 3 (21.4)
Hypoalbuminemia [10]: 6 (42.9)
Increased ALT [10]: 4 (28.6)
Increased AST [10]: 5 (35.7)
Increased blood bilirubin [10]: 4 (28.6)
Lymphopenia [10]: 2 (14.3)
Malaise [10]: 3 (21.4)
Malignant neoplasm progression [10]: 4 (28.6)
Nausea [10]: 5 (35.7)
Neutropenia [10]: 3 (21.4)
Pyrexia [10]: 4 (28.6)
Vomiting [10]: 3 (21.4)
Abdominal pain (upper abdominal pain for group II) [11]: 0 (0.0)
Any AE [11]: 11 (78.6)
Ascites [11]: 1 (7.1)
Decreased appetite [11]: 0 (0.0)
Decreased platelet count [11]: 0 (0.0)
Diarrhea [11]: 0 (0.0)
Fatigue [11]: 0 (0.0)
Hyperuricemia [11]: 2 (14.3)
Hypoalbuminemia [11]: 1 (7.1)
Increased ALT [11]: 2 (14.3)
Increased AST [11]: 3 (21.4)
Increased blood bilirubin [11]: 0 (0.0)
Lymphopenia [11]: 2 (14.3)
Malaise [11]: 0 (0.0)
Malignant neoplasm progression [11]: 2 (14.3)
Nausea [11]: 0 (0.0)
Neutropenia [11]: 2 (14.3)
Pyrexia [11]: 0 (0.0)
Vomiting [11]: 0 (0.0)
Discontinuation of nintedanib due to AEs (both groups): No patients discontinued nintedanib due to adverse events; also recorded: No patients discontinued nintedanib due to AEs
Drug-related fatal AEs (both groups): No drug‐related fatal AEs were reported
Hypertension at grade ≥3 (both groups): not reported by any patients
Ascites, any grade (group I): 6.3%
Bleeding, incidence (group I): 12.5%
Decreased appetite, any grade (group I): 37.5%
Diarrhea, any grade (group I): 50.0%
Fatigue, any grade (group I): 18.8%
Hand-foot skin reaction (group I): one patient in group I
Hypertension, incidence (group I): 12.5%
Hypoalbuminemia, any grade (group I): 12.5%
Increased AST, any grade (group I): 25.0%
Nausea, any grade (group I): 43.8%
Serious AEs considered drug-related by the investigator (group I): grade 3 immune thrombocytopenic purpura and grade 3 hyponatremia
Thromboembolic events at grade ≥3 (group I): no patients in group I
Thromboembolic events, incidence (group I): 0.0%
Vomiting, any grade (group I): 37.5%
Patients with dose reduction of nintedanib due to AEs (group I (five patients, all on 200 mg)): 31% and 31.3%
Patients with serious AEs (all requiring hospitalization) (group I (four patients)): 25.0%
Patients with adverse events at grade ≥3 (group I (seven patients)): 43.8%
Ascites, any grade (group II): 50.0%
Bleeding at grade ≥3 (group II): no patients in group II
Bleeding, incidence (group II): 14.3%
Decreased appetite, any grade (group II): 50.0%
Diarrhea, any grade (group II): 42.9%
Fatigue, any grade (group II): 35.7%
Hand-foot skin reaction (group II): no patients in group II
Hypertension, incidence (group II): 21.4%
Hypoalbuminemia, any grade (group II): 42.9%
Increased AST, any grade (group II): 35.7%
Nausea, any grade (group II): 35.7%
Serious AEs considered drug-related by the investigator (group II): grade 2 gastroenteritis, grade 3 drug‐induced liver injury, and grade 2 pyrexia
Thromboembolic events, incidence (group II): 7.1%
Vomiting, any grade (group II): 21.4%
Patients with adverse events at grade ≥3 (group II (11 patients)): 78.6%
Thromboembolic events at grade ≥3 (group II (one patient)): 7.1%
Patients with serious AEs (all requiring hospitalization) (group II (six patients)): 42.9%
Patients with dose reduction of nintedanib due to AEs (group II (three patients, one from each dose)): 21% and 21.4%
